Source: ChEMBL document CHEMBL3244142, “Antifungal properties of 2-bromo-3-fluorosuccinic acid esters and related compounds” (1977)
Values after ≈ are worked out from the molar mass of the structure shown. Structures can show the parent of a compound that is named as a salt. Active and inactive are the calls of the source. No cut-off for these calls is given here.

Columns and labels:
Aspergillus niger [1] = assay: Antifungal activity against Aspergillus niger ATCC 1004 at <100 ug/ml at pH 5.6 after 5 days in presence of 10% beef serum; assay type: functional, organism-based
Outline: (§1)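 Agar-dilution MIC in Sabouraud dextrose agar at pH 5.6 or 7.0, with or without 10% beef serum. Plates were incubated at 28 °C for 5 days. MIC is the lowest concentration (µg/mL) giving 100% inhibition. Steps were 1 µg/mL up to 10, 2 µg/mL from 10–20, and 10 µg/mL from 20–100; 100 µg/mL was the top level, and no inhibition there is scored as >100.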

Aspergillus niger [2] = assay: Antifungal activity against Aspergillus niger ATCC 1004 at <100 ug/ml at pH 7 after 5 days in absence of 10% beef serum; assay type: functional, organism-based; outline: as §1
Aspergillus niger [3] = assay: Antifungal activity against Aspergillus niger ATCC 1004 at <100 ug/ml at pH 7 after 5 days in presence of 10% beef serum; assay type: functional, organism-based; outline: as §1
[4] = tested on: Trichophyton mentagrophytes; assay: Antifungal activity against Trichophyton mentagrophytes ATCC 9129 at pH 5.6 after 5 days in absence of 10% beef serum; assay type: functional; conditions: Trichophyton mentagrophytes, ATCC 9129, 120 h; read-out: MIC; outline: as §1
[5] = tested on: Trichophyton mentagrophytes; assay: Antifungal activity against Trichophyton mentagrophytes ATCC 9129 at pH 5.6 after 5 days in presence of 10% beef serum; assay type: functional; conditions: Trichophyton mentagrophytes, ATCC 9129, 120 h; read-out: MIC; outline: as §1
[6] = tested on: Trichophyton mentagrophytes; assay: Antifungal activity against Trichophyton mentagrophytes ATCC 9129 at pH 7 after 5 days in absence of 10% beef serum; assay type: functional; conditions: Trichophyton mentagrophytes, ATCC 9129, 120 h; read-out: MIC; outline: as §1
[7] = tested on: Trichophyton mentagrophytes; assay: Antifungal activity against Trichophyton mentagrophytes ATCC 9129 at pH 7 after 5 days in presence of 10% beef serum; assay type: functional; conditions: Trichophyton mentagrophytes, ATCC 9129, 120 h; read-out: MIC; outline: as §1
Aspergillus niger [8] = assay: Antifungal activity against Aspergillus niger ATCC 1004 at <100 ug/ml at pH 5.6 after 5 days in absence of 10% beef serum; assay type: functional, organism-based; outline: as §1
Mucor mucedo [9] = assay: Antifungal activity against Mucor mucedo ATCC 7941 at pH 7 after 20 h in absence of 10% beef serum; conditions: ATCC 7941, 20 h
Mucor mucedo [10] = assay: Antifungal activity against Mucor mucedo ATCC 7941 at pH 7 after 20 h in presence of 10% beef serum; conditions: ATCC 7941, 20 h
Mucor mucedo [11] = assay: Antifungal activity against Mucor mucedo ATCC 7941 at pH 5.6 after 20 h in absence of 10% beef serum; conditions: ATCC 7941, 20 h
Mucor mucedo [12] = assay: Antifungal activity against Mucor mucedo ATCC 7941 at pH 5.6 after 20 h in presence of 10% beef serum; conditions: ATCC 7941, 20 h
Candida albicans [13] = assay: Antifungal activity against Candida albicans ATCC 10231 at pH 7 after 20 h in absence of 10% beef serum; conditions: ATCC 10231, 20 h
Candida albicans [14] = assay: Antifungal activity against Candida albicans ATCC 10231 at pH 7 after 20 h in presence of 10% beef serum; conditions: ATCC 10231, 20 h
Candida albicans [15] = assay: Antifungal activity against Candida albicans ATCC 10231 at pH 5.6 after 20 h in absence of 10% beef serum; conditions: ATCC 10231, 20 h
Candida albicans [16] = assay: Antifungal activity against Candida albicans ATCC 10231 at pH 5.6 after 20 h in presence of 10% beef serum; conditions: ATCC 10231, 20 h
Aspergillus niger [17] = assay: Antifungal activity against Aspergillus niger ATCC 1004 at pH 5.6 after 5 days in presence of 10% beef serum; assay type: functional; conditions: Aspergillus niger, ATCC 1004, 120 h; read-out: MIC; outline: as §1
Aspergillus niger [18] = assay: Antifungal activity against Aspergillus niger ATCC 1004 at pH 7 after 5 days in absence of 10% beef serum; assay type: functional; conditions: Aspergillus niger, ATCC 1004, 120 h; read-out: MIC; outline: as §1
Aspergillus niger [19] = assay: Antifungal activity against Aspergillus niger ATCC 1004 at pH 7 after 5 days in presence of 10% beef serum; assay type: functional; conditions: Aspergillus niger, ATCC 1004, 120 h; read-out: MIC; outline: as §1
Aspergillus niger [20] = assay: Antifungal activity against Aspergillus niger ATCC 1004 at pH 5.6 after 5 days in absence of 10% beef serum; assay type: functional; conditions: Aspergillus niger, ATCC 1004, 120 h; read-out: MIC; outline: as §1
[21] = tested on: Trichophyton mentagrophytes; assay: Antifungal activity against Trichophyton mentagrophytes ATCC 9129 at <100 ug/ml at pH 5.6 after 5 days in presence of 10% beef serum; assay type: functional, organism-based; outline: as §1
[22] = tested on: Trichophyton mentagrophytes; assay: Antifungal activity against Trichophyton mentagrophytes ATCC 9129 at <100 ug/ml at pH 7 after 5 days in presence of 10% beef serum; assay type: functional, organism-based; outline: as §1
Mucor mucedo [23] = assay: Antifungal activity against Mucor mucedo ATCC 7941 at <100 ug/ml at pH 7 after 20 h in absence of 10% beef serum
Mucor mucedo [24] = assay: Antifungal activity against Mucor mucedo ATCC 7941 at <100 ug/ml at pH 7 after 20 h in presence of 10% beef serum
Mucor mucedo [25] = assay: Antifungal activity against Mucor mucedo ATCC 7941 at <100 ug/ml at pH 5.6 after 20 h in absence of 10% beef serum
Mucor mucedo [26] = assay: Antifungal activity against Mucor mucedo ATCC 7941 at <100 ug/ml at pH 5.6 after 20 h in presence of 10% beef serum
Candida albicans [27] = assay: Antifungal activity against Candida albicans ATCC 10231 at <100 ug/ml at pH 7 after 20 h in absence of 10% beef serum
Candida albicans [28] = assay: Antifungal activity against Candida albicans ATCC 10231 at <100 ug/ml at pH 7 after 20 h in presence of 10% beef serum
Candida albicans [29] = assay: Antifungal activity against Candida albicans ATCC 10231 at <100 ug/ml at pH 5.6 after 20 h in absence of 10% beef serum
Candida albicans [30] = assay: Antifungal activity against Candida albicans ATCC 10231 at <100 ug/ml at pH 5.6 after 20 h in presence of 10% beef serum

| Structure (SMILES) | inhibition (Aspergillus niger [1]) | inhibition (Aspergillus niger [2]) | inhibition (Aspergillus niger [3]) | MIC [4] [µg/mL] | MIC [5] [µg/mL] | MIC [6] [µg/mL] | MIC [7] [µg/mL] | inhibition (Aspergillus niger [8]) | MIC (Mucor mucedo [9]) [µg/mL] | MIC (Mucor mucedo [10]) [µg/mL] | MIC (Mucor mucedo [11]) [µg/mL] | MIC (Mucor mucedo [12]) [µg/mL] | MIC (Candida albicans [13]) [µg/mL] | MIC (Candida albicans [14]) [µg/mL] | MIC (Candida albicans [15]) [µg/mL] | MIC (Candida albicans [16]) [µg/mL] | MIC (Aspergillus niger [17]) [µg/mL] | MIC (Aspergillus niger [18]) [µg/mL] | MIC (Aspergillus niger [19]) [µg/mL] | MIC (Aspergillus niger [20]) [µg/mL] | also measured |
| --- | --- | --- | --- | --- | --- | --- | --- | --- | --- | --- | --- | --- | --- | --- | --- | --- | --- | --- | --- | --- | --- |
| COC(=O)/C=C(/Br)C(=O)OC | inactive | inactive | inactive | 4 (≈ 17.9 µM) | 5 | 7 (≈ 31.4 µM) | 14 | inactive | 40 (≈ 179 µM) | 40 | 10 (≈ 44.8 µM) | 40 | 90 (≈ 404 µM) | 90 | 90 (≈ 404 µM) | 80 |  |  |  |  |  |
| CCOC(=O)[C@H](F)[C@@H](Br)C(=O)OCC (relative stereo) |  |  |  | < 1 | 2 | 2 (≈ 7.38 µM) | 5 |  | 4 (≈ 14.8 µM) | 9 | 2 (≈ 7.38 µM) | 6 | 7 (≈ 25.8 µM) | 14 | 4 (≈ 14.8 µM) | 5 | 20 | 20 (≈ 73.8 µM) | 30 | 18 (≈ 66.4 µM) |  |
| CCOC(=O)[C@@H](F)[C@@H](Br)C(=O)OCC (relative stereo) |  |  |  | 2 (≈ 7.38 µM) | 5 | 3 (≈ 11.1 µM) | 6 |  | 6 (≈ 22.1 µM) | 7 | 4 (≈ 14.8 µM) | 5 | 12 (≈ 44.3 µM) | 16 | 4 (≈ 14.8 µM) | 6 | 12 | 30 (≈ 111 µM) | 40 | 12 (≈ 44.3 µM) |  |
| COC(=O)/C=C/C(=O)OC [DIMETHYL FUMARATE] | inactive | inactive | inactive | 8 | 16 | 20 | 30 | inactive | 40 | 50 | 18 | 30 | 90 | 90 | 60 | 60 |  |  |  |  |  |
| COC(=O)/C=C(\Br)C(=O)OC |  |  |  | < 1 | 3 | 3 (≈ 13.5 µM) | 9 |  | 5 (≈ 22.4 µM) | 14 | 3 (≈ 13.5 µM) | 4 | 18 (≈ 80.7 µM) | 20 | 12 (≈ 53.8 µM) | 14 | 16 | 18 (≈ 80.7 µM) | 20 | 14 (≈ 62.8 µM) |  |
| CCCOC(=O)[C@@H](F)[C@@H](Br)C(=O)OCCC (relative stereo) |  |  |  | < 1 | 5 | 2 (≈ 6.69 µM) | 14 |  | 3 (≈ 10 µM) | 14 | < 1 | 14 | 4 (≈ 13.4 µM) | 14 | 3 (≈ 10 µM) | 5 | 18 | 40 (≈ 134 µM) | 60 | 18 (≈ 60.2 µM) |  |
| CC1/C=C/C=C/C=C/C=C/C=C/C=C/C=C/C(OC2O[C@H](C)[C@@H](O)[C@H](N)[C@@H]2O)CC(O)C(C(=O)O)C(O)CC(=O)CC(O)CC(O)CC(O)CC(=O)CCCC(=O)CC(=O)OC1C(C)CC(C)C(O)CC(=O)c1ccc(N)cc1 (some centres not stated) |  |  |  | < 1 | < 1 | 3 (≈ 2.7 µM) | 9 |  | < 1 | 2 | < 1 | < 1 | < 1 | 2 | < 1 | < 1 | 5 | 8 (≈ 7.21 µM) | 10 | 2 (≈ 1.8 µM) |  |
| COC(=O)/C=C(\F)C(=O)OC |  |  | inactive | < 1 | 4 | 8 (≈ 49.3 µM) | 40 |  | 4 (≈ 24.7 µM) | 6 | < 1 | 2 | 20 (≈ 123 µM) | 40 | 4 (≈ 24.7 µM) | 6 | 50 | 60 (≈ 370 µM) |  | 20 (≈ 123 µM) |  |
| CCCCCOC(=O)[C@@H](F)[C@@H](Br)C(=O)OCCCCC (relative stereo) | inactive | inactive | inactive | 3 (≈ 8.44 µM) |  | 14 (≈ 39.4 µM) |  | inactive |  |  |  |  |  |  |  |  |  |  |  |  | inhibition [21]: inactive; inhibition [22]: inactive; inhibition (Mucor mucedo [23]): inactive; inhibition (Mucor mucedo [24]): inactive; inhibition (Mucor mucedo [25]): inactive; inhibition (Mucor mucedo [26]): inactive; inhibition (Candida albicans [27]): inactive; inhibition (Candida albicans [28]): inactive; inhibition (Candida albicans [29]): inactive; inhibition (Candida albicans [30]): inactive |
| CCOC(=O)/C=C/C(=O)OCC | inactive | inactive | inactive | 7 (≈ 40.7 µM) | 20 | 18 (≈ 105 µM) | 50 | inactive | 50 (≈ 290 µM) | 50 | 40 (≈ 232 µM) | 50 | 90 (≈ 523 µM) |  | 60 (≈ 348 µM) | 70 |  |  |  |  | inhibition (Candida albicans [28]): inactive |
| CCCCCOC(=O)[C@H](F)[C@@H](Br)C(=O)OCCCCC (relative stereo) | inactive | inactive | inactive | 12 (≈ 33.8 µM) |  | 40 (≈ 113 µM) |  | inactive |  |  |  |  |  |  |  |  |  |  |  |  | inhibition [21]: inactive; inhibition [22]: inactive; inhibition (Mucor mucedo [23]): inactive; inhibition (Mucor mucedo [24]): inactive; inhibition (Mucor mucedo [25]): inactive; inhibition (Mucor mucedo [26]): inactive; inhibition (Candida albicans [27]): inactive; inhibition (Candida albicans [28]): inactive; inhibition (Candida albicans [29]): inactive; inhibition (Candida albicans [30]): inactive |
| CCCCCOC(=O)/C=C/C(=O)OCCCCC | inactive | inactive | inactive | 16 (≈ 62.4 µM) |  | 50 (≈ 195 µM) |  | inactive |  |  |  |  |  |  |  |  |  |  |  |  | inhibition [21]: inactive; inhibition [22]: inactive; inhibition (Mucor mucedo [23]): inactive; inhibition (Mucor mucedo [24]): inactive; inhibition (Mucor mucedo [25]): inactive; inhibition (Mucor mucedo [26]): inactive; inhibition (Candida albicans [27]): inactive; inhibition (Candida albicans [28]): inactive; inhibition (Candida albicans [29]): inactive; inhibition (Candida albicans [30]): inactive |
